# According to ChEMBL document CHEMBL2406905, “Improving the antibacterial activity and selectivity of an ultra short peptide by hydrophobic and hydrophilic amino acid stretches” (Bioorg Med Chem Lett, 2013):
# Calls of active or inactive are those of the source. The rule behind the calls is not given here.
# Columns and labels:
# Staphylococcus aureus = test: Antibacterial activity against Staphylococcus aureus ATCC 25923 assessed as growth inhibition after 24 hrs; format: functional; conditions: for MIC90: Staphylococcus aureus, ATCC 25923, 24 h
# Summary of the method: (§1)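 Log-phase bacteria adjusted to OD600 0.001 in nutrient broth. Peptide dilutions in 20 mM Tris–HCl pH 7.4 were added; buffer alone served as control. Incubation was 37 °C for 24 h. % inhibition was calculated from the OD600 change (24 h minus time zero) relative to the control change. MIC was the concentration giving >90% growth inhibition.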
# [1] = system: Staphylococcus epidermidis; test: Antibacterial activity against Staphylococcus epidermidis ATCC 12228 assessed as growth inhibition after 24 hrs; format: functional; conditions: for MIC90: Staphylococcus epidermidis, ATCC 12228, 24 h; summary of the method: as §1
# Salmonella typhi [2] = test: Antibacterial activity against Salmonella typhi DMST 22842 assessed as growth inhibition after 24 hrs; format: functional, Salmonella enterica subsp. enterica serovar Typhi; conditions: for MIC90: Salmonella enterica, DMST 22842, 24 h
# Escherichia coli [3] = test: Antibacterial activity against Escherichia coli ATCC 25922 assessed as growth inhibition after 24 hrs; format: functional; summary of the method: as §1
# Pseudomonas aeruginosa = test: Antibacterial activity against Pseudomonas aeruginosa ATCC 27853 assessed as growth inhibition after 24 hrs; format: functional; summary of the method: as §1
# [4] = (§2) Antibacterial activity against Vibrio cholerae non-O1 non-O139 assessed as growth inhibition after 24 hrs; format: functional; conditions: for MIC90: Vibrio cholerae, non-O139, 24 h
# [5] = Therapeutic index, ratio of MHC for human RBC to MIC for Salmonella typhi DMST 22842; conditions: human red blood cells (RBC), read-out: TI
# Summary of the method: (§3)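 Index was calculated as MHC/MIC. MHC was the lowest peptide concentration producing 5% hemolysis of human red blood cells. MIC was the concentration giving >90% inhibition of bacterial growth (OD600) after 24 h at 37 °C in nutrient broth, with bacteria starting at OD600 0.001.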
# [6] = Therapeutic index, ratio of MHC for human RBC to MIC for Staphylococcus epidermidis ATCC 12228; conditions: human red blood cells (RBC), read-out: TI; summary of the method: as §3
# [7] = Hemolytic activity in human RBC at 1 to 91 ug/ml; format: ADME, cell-based; conditions: erythrocyte
# Summary of the method: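 Human red blood cells were exposed to peptide. Minimal hemolytic concentration was taken as the lowest peptide concentration producing 5% hemolysis.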
# [8] = Therapeutic index, ratio of MHC for human RBC to MIC for Staphylococcus aureus ATCC 25923; conditions: human red blood cells (RBC), read-out: TI; summary of the method: as §3
# [9] = Therapeutic index, ratio of MHC for human RBC to MIC for Vibrio cholerae non-O1 non-O139; conditions: human red blood cells (RBC), read-out: TI; summary of the method: as §3
# [10] = Therapeutic index, ratio of MHC for human RBC to MIC for Escherichia coli ATCC 25922; conditions: human red blood cells (RBC), read-out: TI; summary of the method: as §3
# Vibrio cholerae non-O1 = test: as §2; format: functional
# Escherichia coli [11] = test: Antibacterial activity against Escherichia coli ATCC 25922 assessed as appearance of blebs on cell surface at 10 X MIC after 1 min by SEM analysis; format: functional, organism-based
# Summary of the method: (§4)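 Bacterial suspension at OD600 0.1 was exposed to peptide at 10× MIC for 1 min and 60 min. The negative control was 20 mM Tris–HCl buffer. Cell morphology was then examined by scanning electron microscopy.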
# [12] = Therapeutic index, ratio of MHC for human RBC to MIC for Pseudomonas aeruginosa ATCC 27853; conditions: human red blood cells (RBC), read-out: TI; summary of the method: as §3
# Escherichia coli [13] = test: Bactericidal activity against Escherichia coli ATCC 25922 assessed as reduction in CFU at 11 ug/mL after 48 hrs; format: functional; design: scale not given: the % may be the effect or the level left
# Summary of the method: (§5)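 After the 24 h, 37 °C broth-microdilution exposure (log-phase inoculum at OD600 0.001, peptide in 20 mM Tris–HCl pH 7.4), 5 μL from each well was plated on agar and incubated at 37 °C for 48 h. 100% bactericidal concentration was the concentration giving a 99.9% CFU reduction from the starting inoculum.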
# RAW264.7 = test: Cytotoxicity against mouse RAW264.7 cells assessed as cell viability at 1 to 91 ug/ml after 48 hrs by MTT assay; format: cell-based; conditions: raw264.7, 48 h
# Summary of the method: (§6)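 Monolayer cell viability was read by MTT. Results are given as mean ± SEM (n = 8). Significance was tested by one-way ANOVA with Scheffe's multiple range test (p < 0.05).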
# Vero = test: Cytotoxicity against african green monkey Vero cells assessed as cell viability at 1 to 91 ug/ml after 48 hrs by MTT assay; format: cell-based; conditions: chlorocebus sabaeus; summary of the method: as §6
# [14] = system: Staphylococcus epidermidis; test: Bactericidal activity against Staphylococcus epidermidis ATCC 12228 assessed as reduction in CFU at 23 ug/mL after 48 hrs; format: functional; design: scale not given: the % may be the effect or the level left; summary of the method: as §5
# [15] = system: Staphylococcus epidermidis; test: Antibacterial activity against Staphylococcus epidermidis ATCC 12228 assessed as appearance of rough and wavy cell morphology at 10 X MIC after 1 min by SEM analysis; format: functional, organism-based; summary of the method: as §4
# Salmonella typhi [16] = test: Antibacterial activity against Salmonella typhi DMST 22842 assessed as appearance of rough and wavy cell morphology at 10 X MIC after 1 min by SEM analysis; format: functional, organism-based; conditions: Salmonella enterica subsp. enterica serovar Typhi
# Summary of the method: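 Bacterial suspension (OD600 0.1) was incubated with peptide at 10×MIC for 1 and 60 min, with 20 mM Tris–HCl buffer as negative control. Cell morphology was examined by scanning electron microscopy.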
# Escherichia coli [17] = test: Bactericidal activity against Escherichia coli ATCC 25922 assessed as reduction in CFU at 46 ug/mL after 48 hrs; format: functional; design: scale not given: the % may be the effect or the level left; summary of the method: as §5
# Salmonella typhi [18] = test: Bactericidal activity against Salmonella typhi DMST 22842 assessed as reduction in CFU at 23 ug/mL after 48 hrs; format: functional, Salmonella enterica subsp. enterica serovar Typhi; design: scale not given: the % may be the effect or the level left
# Summary of the method: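 Bacteria at OD600 0.001 in nutrient broth were exposed to peptide in 20 mM Tris–HCl (pH 7.4) at 37 °C for 24 h. A sample from each well was then plated on agar and incubated at 37 °C for 48 h. Bactericidal activity was taken as a 99.9% CFU reduction versus the starting inoculum.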
# [19] = Escherichia coli, ATCC 25922, 24 h
# [20] = Pseudomonas aeruginosa, ATCC 27853, 24 h
substance,measurement,setting,value
H-NGVQPKY-OH,growth inhibition (GI),Staphylococcus aureus,<90%
same,MIC90,Staphylococcus aureus,> 200 µg/mL
same,growth inhibition (GI),[1],<90%
same,MIC90,[1],> 200 µg/mL
same,growth inhibition (GI),Salmonella typhi [2],<90%
same,MIC90,Salmonella typhi [2],> 200 µg/mL
same,growth inhibition (GI),Escherichia coli [3],<90%
same,MIC90,Escherichia coli [3]; [19],> 200 µg/mL
same,growth inhibition (GI),Pseudomonas aeruginosa,<90%
same,MIC90,Pseudomonas aeruginosa; [20],> 200 µg/mL
same,growth inhibition (GI),[4],<90%
same,MIC90,[4],> 200 µg/mL
H-RWWRWWRRWWW-NH2,growth inhibition (GI),Staphylococcus aureus,<90%
same,MIC90,Staphylococcus aureus,> 91 µg/mL
same,selectivity ratio,[5],< 0.02
same,selectivity ratio,[6],< 0.02
same,Activity,[7],Toxic
same,growth inhibition (GI),[1],<90%
same,MIC90,[1],> 91 µg/mL
same,selectivity ratio,[8],< 0.02
same,selectivity ratio,[9],< 0.02
same,growth inhibition (GI),Salmonella typhi [2],<90%
same,MIC90,Salmonella typhi [2],> 91 µg/mL
same,MIC90,Escherichia coli [3],inactive
same,MIC90,Pseudomonas aeruginosa,inactive
same,growth inhibition (GI),[4],<90%
same,MIC90,[4],> 91 µg/mL
H-NGVQPKYRWWRWWRRWWW-OH,growth inhibition (GI),Staphylococcus aureus,<90%
same,MIC90,Staphylococcus aureus,> 91 µg/mL
same,selectivity ratio,[5],< 0.25
same,selectivity ratio,[6],0.25
same,selectivity ratio,[10],< 0.25
same,Activity,[7],Toxic
same,MIC90,[1],91 µg/mL
same,selectivity ratio,[8],< 0.25
same,growth inhibition (GI),Salmonella typhi [2],<90%
same,MIC90,Salmonella typhi [2],> 91 µg/mL
same,growth inhibition (GI),Escherichia coli [3],<90%
same,MIC90,Escherichia coli [3]; [19],> 91 µg/mL
same,MIC90,Pseudomonas aeruginosa,inactive
same,MIC90,Vibrio cholerae non-O1,inactive
H-NGVQPWYKWWKWWKKWW-NH2,growth inhibition (GI),Staphylococcus aureus,<90%
same,MIC90,Staphylococcus aureus,> 91 µg/mL
same,selectivity ratio,[5],< 0.06
same,selectivity ratio,[6],0.06
same,selectivity ratio,[10],< 0.06
same,Activity,[7],Toxic
same,MIC90,[1],91 µg/mL
same,selectivity ratio,[8],< 0.06
same,selectivity ratio,[9],0.06
same,growth inhibition (GI),Salmonella typhi [2],<90%
same,MIC90,Salmonella typhi [2],> 91 µg/mL
same,growth inhibition (GI),Escherichia coli [3],<90%
same,MIC90,Escherichia coli [3]; [19],> 91 µg/mL
same,MIC90,Pseudomonas aeruginosa,inactive
same,MIC90,[4],91 µg/mL
H-NGVQPKYKWWKWWKKWW-NH2,MIC90,Staphylococcus aureus,46 µg/mL
same,selectivity ratio,[5],2
same,selectivity ratio,[6],2
same,selectivity ratio,[10],4
same,Activity,[7],Non-toxic
same,MIC90,[1],23 µg/mL
same,Activity,Escherichia coli [11],Active
same,selectivity ratio,[12],0.5
same,Activity,Escherichia coli [13],100%
same,Activity,RAW264.7,Non-toxic
same,selectivity ratio,[8],1
same,Activity,Vero,Non-toxic
same,selectivity ratio,[9],4
same,MIC90,Salmonella typhi [2],23 µg/mL
same,MIC90,Escherichia coli [3]; [19],11 µg/mL
same,MIC90,Pseudomonas aeruginosa; [20],91 µg/mL
same,Activity,[14],100%
same,MIC90,[4],11 µg/mL
H-NGVQPKYRWWRWWRRWWWW-NH2,growth inhibition (GI),Staphylococcus aureus,<90%
same,MIC90,Staphylococcus aureus,> 91 µg/mL
same,selectivity ratio,[5],< 0.06
same,selectivity ratio,[6],0.06
same,selectivity ratio,[10],< 0.06
same,Activity,[7],Toxic
same,MIC90,[1],91 µg/mL
same,selectivity ratio,[12],< 0.06
same,selectivity ratio,[8],< 0.06
same,growth inhibition (GI),Salmonella typhi [2],<90%
same,MIC90,Salmonella typhi [2],> 91 µg/mL
same,growth inhibition (GI),Escherichia coli [3],<90%
same,MIC90,Escherichia coli [3]; [19],> 91 µg/mL
same,growth inhibition (GI),Pseudomonas aeruginosa,<90%
same,MIC90,Pseudomonas aeruginosa; [20],> 91 µg/mL
same,MIC90,Vibrio cholerae non-O1,inactive
H-NGVQPKYRWWRWWRRWW-NH2,MIC90,Staphylococcus aureus,91 µg/mL
same,selectivity ratio,[5],2
same,selectivity ratio,[6],2
same,selectivity ratio,[10],1
same,Activity,[7],Non-toxic
same,MIC90,[1],23 µg/mL
same,Activity,[15],Active
same,Activity,Salmonella typhi [16],Active
same,Activity,Escherichia coli [17],100%
same,Activity,RAW264.7,Non-toxic
same,selectivity ratio,[8],0.5
same,Activity,Vero,Non-toxic
same,selectivity ratio,[9],1
same,MIC90,Salmonella typhi [2],23 µg/mL
same,MIC90,Escherichia coli [3]; [19],46 µg/mL
same,MIC90,Pseudomonas aeruginosa,inactive
same,Activity,[14],Active
same,MIC90,[4],46 µg/mL
H-NGVQPKYRWWRWWRRWW-OH,growth inhibition (GI),Staphylococcus aureus,<90%
same,MIC90,Staphylococcus aureus,> 91 µg/mL
same,selectivity ratio,[5],< 0.25
same,selectivity ratio,[6],1
same,selectivity ratio,[10],0.5
same,Activity,[7],Toxic
same,MIC90,[1],23 µg/mL
same,Activity,[15],Active
same,Activity,Salmonella typhi [16],Active
same,Activity,Escherichia coli [17],100%
same,Activity,RAW264.7,Toxic
same,selectivity ratio,[8],< 0.25
same,Activity,Vero,Toxic
same,growth inhibition (GI),Salmonella typhi [2],<90%
same,MIC90,Salmonella typhi [2],> 91 µg/mL
same,MIC90,Escherichia coli [3]; [19],46 µg/mL
same,MIC90,Pseudomonas aeruginosa,inactive
same,Activity,[14],Active
same,MIC90,Vibrio cholerae non-O1,inactive
H-NGVQPKYKWWKWWKKWWW-NH2,growth inhibition (GI),Staphylococcus aureus,<90%
same,MIC90,Staphylococcus aureus,> 91 µg/mL
same,selectivity ratio,[5],1
same,selectivity ratio,[6],1
same,selectivity ratio,[10],2
same,Activity,[7],Toxic
same,MIC90,[1],23 µg/mL
same,Activity,Salmonella typhi [18],100%
same,Activity,Escherichia coli [11],Active
same,Activity,Escherichia coli [13],100%
same,selectivity ratio,[8],< 0.5
same,MIC90,Salmonella typhi [2],23 µg/mL
same,MIC90,Escherichia coli [3]; [19],11 µg/mL
same,MIC90,Pseudomonas aeruginosa,inactive
same,Activity,[14],100%
same,MIC90,Vibrio cholerae non-O1,inactive
H-RWWRWWRRWW-NH2,growth inhibition (GI),Staphylococcus aureus,<90%
same,MIC90,Staphylococcus aureus,> 91 µg/mL
same,selectivity ratio,[5],< 0.02
same,selectivity ratio,[6],< 0.02
same,selectivity ratio,[10],< 0.02
same,Activity,[7],Toxic
same,growth inhibition (GI),[1],<90%
same,MIC90,[1],> 91 µg/mL
same,selectivity ratio,[12],0.04
same,selectivity ratio,[8],< 0.02
same,selectivity ratio,[9],0.08
same,growth inhibition (GI),Salmonella typhi [2],<90%
same,MIC90,Salmonella typhi [2],> 91 µg/mL
same,growth inhibition (GI),Escherichia coli [3],<90%
same,MIC90,Escherichia coli [3]; [19],> 91 µg/mL
same,MIC90,Pseudomonas aeruginosa; [20],46 µg/mL
same,MIC90,[4],23 µg/mL
